Assay results taken from ChEMBL document CHEMBL3808280, “GroEL/ES inhibitors as potential antibiotics” (Bioorg Med Chem Lett, 2016).

Key:
Acinetobacter baumannii = test: Antibacterial activity against multidrug resistant Acinetobacter baumannii 2208 (ATCC 19606) assessed as reduction in bacterial growth incubated for 6 to 8 hrs; assay type: functional
Outline: (§1)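 Broth proliferation assay. S. aureus and MRSA grown in ATCC Medium 18, other pathogens in Brain Heart Infusion. Stagnant incubation at 37°C under breathable seal. OD600 read at mid-log (6-8 h) and corrected with bacteria-free baseline plates. EC50 by variable-slope nonlinear fit, at least triplicate.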

Escherichia coli [1] = test: Antibacterial activity against Escherichia coli SM101 assessed as reduction in bacterial growth incubated for 12 hrs by UV-Vis spectrophotometric analysis; assay type: functional, organism-based; conditions: SM101, 12 h
Escherichia coli [2] = test: Antibacterial activity against Escherichia coli DH5alpha assessed as reduction in bacterial growth incubated for 6 to 8 hrs; assay type: functional, organism-based; conditions: DH5[alpha]
HEK293 = test: Cytotoxicity against HEK293 cells assessed as reduction in cell viability after 48 hrs by alamar blue assay; assay type: cell-based; conditions: Homo sapiens, HEK293, 48 h
E. coli GroEL/ES [3] = target: T1, E. coli GroEL/ES (Escherichia coli, UniProt P0A6F5); test: Inhibition of Escherichia coli GroEL/GroES using Escherichia coli GroEL expressed in Escherichia coli DH5alpha cells and Escherichia coli GroES expressed in Escherichia coli BL21(DE3) cells assessed as reduction in pig heart native refolded MDH-mediated NADH production by micro plate reader analysis
Outline: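 Native MDH counter-screen. GroEL/ES-dMDH refolding run 60 min at 37°C, then EDTA-quenched without compound. IC50 averaged from at least triplicate.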

Enterobacter cloacae = test: Antibacterial activity against multidrug resistant Enterobacter cloacae subsp. cloacae CDC 442-68 (ATCC 13047) assessed as reduction in bacterial growth incubated for 6 to 8 hrs; assay type: functional, organism-based; outline: as §1
Pseudomonas aeruginosa = test: Antibacterial activity against multidrug resistant Pseudomonas aeruginosa NCTC 10332 (ATCC 10145) assessed as reduction in bacterial growth incubated for 6 to 8 hrs; assay type: functional, organism-based; outline: as §1
HSP60/HSP10 [4] = target: T2, HSP60/HSP10 (Homo sapiens, UniProt P10809); test: Inhibition of human HSP60/HSP10 expressed in Escherichia coli Rosetta2(DE3) cells assessed as reduction in denatured pig heart MDH ATPase activity by malachite green dye based assay
E. coli GroEL/ES [5] = target: T1, E. coli GroEL/ES; test: Inhibition of Escherichia coli GroEL/GroES using Escherichia coli GroEL expressed in Escherichia coli DH5alpha cells and Escherichia coli GroES expressed in Escherichia coli BL21(DE3) cells assessed as inhibition of denatured rhodanese refolding by measuring reduction in thiocyanate production incubated for 60 mins by micro plate reader analysis
Outline: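 Urea-denatured rhodanese bound to GroEL/GroES in folding buffer containing thiosulfate. After 60 min at 37°C, thiocyanate reaction (KCN, thiosulfate, phosphate) run, then formaldehyde quench and ferric nitrate added. Fe(SCN)3 read at 460 nm after 15 min RT, with protein-free baseline plates.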

E. coli GroEL/ES [6] = target: T1, E. coli GroEL/ES; test: Inhibition of Escherichia coli GroEL/GroES using Escherichia coli GroEL expressed in Escherichia coli DH5alpha cells and Escherichia coli GroES expressed in Escherichia coli BL21(DE3) cells assessed as reduction in native refolded rhodanese-mediated thiocyanate production by micro plate reader analysis
[7] = tested on: Klebsiella pneumoniae subsp. pneumoniae; test: Antibacterial activity against multidrug resistant Klebsiella pneumoniae subsp. pneumoniae NCTC 9633 (ATCC 13883) assessed as reduction in bacterial growth incubated for 6 to 8 hrs; assay type: functional, organism-based; outline: as §1
Escherichia coli [8] = test: Antibacterial activity against acrB-deficient Escherichia coli MC4100 assessed as reduction in bacterial growth incubated for 6 to 8 hrs; assay type: functional, organism-based
Staphylococcus aureus [9] = test: Antibacterial activity against methicillin susceptible Staphylococcus aureus subsp. aureus Seattle 1945 (ATCC 25923) assessed as reduction in bacterial growth incubated for 6 to 8 hrs
E. coli GroEL/ES [10] = target: T1, E. coli GroEL/ES; test: Inhibition of Escherichia coli GroEL/GroES using Escherichia coli GroEL expressed in Escherichia coli DH5alpha cells and Escherichia coli GroES expressed in Escherichia coli BL21(DE3) cells assessed as inhibition of denatured pig heart MDH refolding by measuring reduction in NADH production incubated for 60 mins by micro plate reader analysis
Outline: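 Denatured MDH (guanidine-HCl/DTT, 30 min RT) bound to GroEL with GroES in Tris pH 7.4, KCl, MgCl2, DTT buffer. 60 min at 37°C, EDTA quench to 100 mM. Refolded MDH activity read with mesoxalate/NADH at 340 nm. Log-averaged IC50 from replicates.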

[11] = Cytotoxicity against human THLE3 cells assessed as reduction in cell viability after 48 hrs by alamar blue assay; assay type: cell-based; conditions: THLE3, 48 h
Bacillus subtilis = test: Antibacterial activity against Bacillus subtilis 168 assessed as reduction in bacterial growth incubated for 6 to 8 hrs; assay type: functional, organism-based; conditions: subsp. subtilis str. 168
HSP60/HSP10 [12] = target: T2, HSP60/HSP10; test: Inhibition of human HSP60/HSP10 expressed in Escherichia coli Rosetta2(DE3) cells assessed as inhibition of denatured pig heart MDH refolding by measuring reduction in NADH production incubated for 60 mins by micro plate reader analysis
Outline: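 Pig heart MDH was denatured in guanidine-HCl (dMDH) and complexed with HSP60, then HSP10, in Tris pH 7.4/KCl/MgCl2/DTT buffer. EDTA quench (100 mM final); refolded MDH activity was followed with mesoxalate/NADH at 340 nm.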

E. coli GroEL/ES [13] = target: T1, E. coli GroEL/ES; test: Inhibition of Escherichia coli GroEL/GroES using Escherichia coli GroEL expressed in Escherichia coli DH5alpha cells and Escherichia coli GroES expressed in Escherichia coli BL21(DE3) cells assessed as reduction in denatured pig heart MDH ATPase activity by malachite green dye based assay
Staphylococcus aureus [14] = test: Antibacterial activity against methicillin resistant Staphylococcus aureus subsp. aureus HPV107 (ATCC BAA-44) assessed as reduction in bacterial growth incubated for 6 to 8 hrs; assay type: functional, organism-based; outline: as §1
Enterococcus faecium = test: Antibacterial activity against multidrug resistant Enterococcus faecium NCTC 7171 (ATCC 19434) assessed as reduction in bacterial growth incubated for 6 to 8 hrs; assay type: functional, organism-based; outline: as §1

T2 sequence (P10809 whole entry): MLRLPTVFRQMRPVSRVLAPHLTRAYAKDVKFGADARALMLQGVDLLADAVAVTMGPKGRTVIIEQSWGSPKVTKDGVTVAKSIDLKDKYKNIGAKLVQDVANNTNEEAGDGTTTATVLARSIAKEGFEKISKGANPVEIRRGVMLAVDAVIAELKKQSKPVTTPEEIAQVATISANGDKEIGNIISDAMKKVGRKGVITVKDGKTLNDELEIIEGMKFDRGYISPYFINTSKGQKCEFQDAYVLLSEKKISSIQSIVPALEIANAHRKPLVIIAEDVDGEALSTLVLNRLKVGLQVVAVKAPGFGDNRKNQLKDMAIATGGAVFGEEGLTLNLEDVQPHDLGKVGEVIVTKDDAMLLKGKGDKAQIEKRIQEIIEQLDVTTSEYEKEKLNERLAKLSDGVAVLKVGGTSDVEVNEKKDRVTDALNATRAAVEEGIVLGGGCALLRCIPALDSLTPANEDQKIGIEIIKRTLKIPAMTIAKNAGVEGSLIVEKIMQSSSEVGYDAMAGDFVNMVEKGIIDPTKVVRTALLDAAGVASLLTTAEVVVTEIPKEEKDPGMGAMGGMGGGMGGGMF
T2 sequence (P61604 whole entry, further chain): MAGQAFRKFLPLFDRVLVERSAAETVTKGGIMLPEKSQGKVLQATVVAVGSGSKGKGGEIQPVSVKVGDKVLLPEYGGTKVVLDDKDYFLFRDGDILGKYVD
T1 sequence (P0A6F5 whole entry, looked up): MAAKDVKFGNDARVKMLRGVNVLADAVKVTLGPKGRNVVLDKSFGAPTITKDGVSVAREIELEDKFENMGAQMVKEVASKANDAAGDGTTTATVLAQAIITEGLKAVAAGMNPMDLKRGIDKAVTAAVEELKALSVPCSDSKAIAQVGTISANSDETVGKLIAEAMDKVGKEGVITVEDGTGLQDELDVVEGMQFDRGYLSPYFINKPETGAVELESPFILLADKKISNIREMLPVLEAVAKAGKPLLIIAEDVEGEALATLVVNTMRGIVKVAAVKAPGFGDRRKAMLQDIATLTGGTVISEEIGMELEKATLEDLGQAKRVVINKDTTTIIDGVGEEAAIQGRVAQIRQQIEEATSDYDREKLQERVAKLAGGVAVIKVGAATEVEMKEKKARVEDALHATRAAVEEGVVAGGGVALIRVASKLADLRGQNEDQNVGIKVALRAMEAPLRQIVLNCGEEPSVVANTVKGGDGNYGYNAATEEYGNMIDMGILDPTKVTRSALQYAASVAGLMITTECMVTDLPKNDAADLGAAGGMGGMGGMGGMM

| Structure (SMILES) | EC50 (Acinetobacter baumannii) [µM] | EC50 (Escherichia coli [1]) [µM] | EC50 (Escherichia coli [2]) [µM] | EC50 (HEK293) [µM] | IC50 (E. coli GroEL/ES [3]) [µM] | EC50 (Enterobacter cloacae) [µM] | EC50 (Pseudomonas aeruginosa) [µM] | IC50 (HSP60/HSP10 [4]) [µM] | IC50 (E. coli GroEL/ES [5]) [µM] | IC50 (E. coli GroEL/ES [6]) [µM] | EC50 [7] [µM] | EC50 (Escherichia coli [8]) [µM] | EC50 (Staphylococcus aureus [9]) [µM] | IC50 (E. coli GroEL/ES [10]) [µM] | EC50 [11] [µM] | EC50 (Bacillus subtilis) [µM] | IC50 (HSP60/HSP10 [12]) [µM] | IC50 (E. coli GroEL/ES [13]) [µM] | EC50 (Staphylococcus aureus [14]) [µM] | EC50 (Enterococcus faecium) [µM] |
| --- | --- | --- | --- | --- | --- | --- | --- | --- | --- | --- | --- | --- | --- | --- | --- | --- | --- | --- | --- | --- |
| O=C(Nc1cc([N+](=O)[O-])ccc1O)c1ccc2c(c1)C(=O)N(Cc1ccccc1)C2=O | > 100 | > 100 | > 100 | > 100 | > 62.5 | > 100 | 85 | > 250 | 28 | > 100 | > 100 | > 100 | > 100 | 24 | > 100 | > 100 | 38 | 187 | 15 | > 100 |
| COC(=O)c1ccc(-c2ccc(/C=C3/SC(=S)NC3=O)o2)cc1 | > 100 | 7.6 | > 100 | 44 | > 62.5 | > 100 | > 100 | > 250 | 3 | 8.1 | > 100 | > 100 | 13 | 4.8 | 41 | 16 | 16 | > 250 | 1.5 | > 100 |
| Nc1nnc(SCC(=O)c2ccc(-c3ccccc3)cc2)s1 | > 100 | > 100 | > 100 | > 100 | > 62.5 | > 100 | > 100 | > 250 | 79 |  | > 100 | > 100 | > 100 |  | > 100 | > 100 | > 100 | 107 | > 100 | > 100 |
| CNC(=O)Nc1ccc2nc(-c3ccco3)c(-c3ccco3)nc2c1 | > 100 | > 100 | > 100 | > 100 | > 62.5 | > 100 | > 100 | > 250 | 2.5 | 2.5 | > 100 | > 100 | > 100 | 3 | > 100 | > 100 | 7.4 |  | 94 | > 100 |
| COc1cccc(/C=C2/SC(=S)N(CCC(=O)Nc3ccc(O)cc3)C2=O)c1 | > 100 | > 100 | > 100 | > 100 | > 62.5 | > 100 | > 100 | > 250 | 9.6 | 12 | > 100 | > 100 | 80 | 4.7 | > 100 | > 100 | 13 |  | > 100 | > 100 |
| Nc1ccc(Nc2nc(-c3ccc(O)c(O)c3)cs2)cc1 | 81 | 84 | > 100 | 98 | > 62.5 | > 100 | > 100 | > 250 | 1.7 |  | > 100 | > 100 | > 100 | 2.7 | > 100 | > 100 | 10 | > 250 | > 100 | > 100 |
| O=C(NCCO)Nc1ccc2nc(-c3ccco3)c(-c3ccco3)nc2c1 | > 100 | > 100 | > 100 | > 100 | > 62.5 | > 100 | > 100 | > 250 | 2.6 | 1.4 | > 100 | > 100 | > 100 | 6.5 | > 100 | > 100 | 15 |  | > 100 | > 100 |
| O=C(Nc1ccc2nc(-c3ccco3)c(-c3ccco3)nc2c1)N1CCCC1 | > 100 | > 100 | > 100 | > 100 | > 62.5 | > 100 | > 100 | > 250 | 2.4 | 2.1 | > 100 | > 100 | > 100 | 4.7 | > 100 | > 100 | 13 |  | > 100 | > 100 |
